Series [1] deals with Staphylococcus aureus. Description: Antibacterial activity against vancomycin intermediate Staphylococcus aureus Mu50 infected in ddY mouse assessed as decrease in lung abscesses at 100 mg/kg, ip after 3 days. The class given is functional, organism-based. More on the design: dose 100 mg/kg. In a few lines:
(§1)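 Mice pretreated with cyclophosphamide (100 mg/kg, days −3 and −1) and infected i.v. with Mu50 agar beads (4 x 10^7 to 6 x 10^7 CFU/ml). Given 100 mg/kg i.p. b.i.d. for 3 days, then sacrificed. Lungs fixed in formalin and stained with H&E. Abscesses counted per slice, lung area by cross-section paper, n = 3.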

Series [2] is described as follows: Half life of free unbound fraction in serum of methicillin-resistant Staphylococcus aureus infected ddY mouse at 100 mg/kg, ip administered 1 day post infection by paper disk bioassay method. More on the design: dose 100 mg/kg, route intraperitoneal. The class given is ADME, organism-based. In a few lines: (§2)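 MRSA-infected mice, one day post-inoculation, received a single 100 mg/kg i.p. dose. Serum and lung homogenate collected at 5–120 min, n = 3 per time point. Paper disk bioassay with Bacillus subtilis ATCC 6633, triplicate, 50 µl sample. Detection limits 0.07 µg/ml (serum) and 0.12 µg/ml (lung). Standards in pooled murine matrix, linear-regression curves. Moment analysis.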

The nature of series [3]: fT>MIC in serum of methicillin-resistant Staphylococcus aureus infected ddY mouse at 10 mg/kg, ip BID by paper disk bioassay method. The class given is functional. The conditions noted are these: route intraperitoneal.
A short description of series [4]: Half life in lung of methicillin-resistant Staphylococcus aureus infected ddY mouse at 100 mg/kg, ip administered 1 day post infection by paper disk bioassay method. The class given is ADME, organism-based. More on the design: dose 100 mg/kg, route intraperitoneal. The method in brief:
as §2

Series [5] in a line: AUC (0 to infinity) in serum of methicillin-resistant Staphylococcus aureus infected ddY mouse at 100 mg/kg, ip administered 1 day post infection by paper disk bioassay method. The class given is ADME, organism-based. More on the design: time infinity, dose 100 mg/kg, route intraperitoneal. In a few lines:
as §2

Series [6] has as its system Staphylococcus aureus. Description: Antibacterial activity against methicillin-resistant Staphylococcus aureus NUMR101 infected in ddY mouse assessed as viable bacteria in lungs at 100 mg/kg, ip administered 1 day postinfection (Rvb=8.42 +/- 0.50 log CFU/ml). The note with it: route intraperitoneal. The class given is functional.
Series [7] has as its system Staphylococcus aureus. Description: Antibacterial activity against methicillin-resistant Staphylococcus aureus NUMR101 by broth microdilution method. The class given is functional. In a few lines: (§3)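 Broth microdilution in Mueller-Hinton II broth. Inoculum 5 x 10^5 CFU/ml. Drugs dissolved in sterile water just before use.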
A short description of series [8]: Cmax in lung of methicillin-resistant Staphylococcus aureus infected ddY mouse at 100 mg/kg, ip administered 1 day post infection by paper disk bioassay method. The class given is ADME, organism-based. More on the design: dose 100 mg/kg, route intraperitoneal. In a few lines:
as §2

For series [9], the system named is Staphylococcus aureus. Description: Antibacterial activity against vancomycin-intermediate Staphylococcus aureus Mu50 infected in ddY mouse assessed as viable bacteria in lungs at 100 mg/kg, ip administered 1 day postinfection measured after 3 days (Rvb=9.64 +/- 0.63 log CFU/ml). The class given is functional. The conditions noted are these: route intraperitoneal.

Series [10] concerns Staphylococcus aureus. The experiment in a line: Antibacterial activity against vancomycin-intermediate Staphylococcus aureus Mu50 infected in ddY mouse assessed as survival of the mouse at 100 mg/kg, ip administered 1 day postinfection measured after 10 days. The class given is functional. The note with it: route intraperitoneal. In a few lines: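 Cyclophosphamide-pretreated (100 mg/kg, days −3 and −1) ddY mice infected i.v. with Mu50 agar beads at 2 x 10^9 to 4 x 10^9 CFU/ml. Treated 100 mg/kg i.p. b.i.d. from day 1 for 10 days. Survival recorded daily for 10 days, n = 10, Kaplan-Meier curves.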

Series [11] can be described thus: AUC (0 to infinity) in lung of methicillin-resistant Staphylococcus aureus infected ddY mouse at 100 mg/kg, ip administered 1 day post infection by paper disk bioassay method. More on the design: dose 100 mg/kg, route intraperitoneal, time infinity. The class given is ADME, organism-based. In a few lines:
as §2

Series [12] is described as follows: fT>MIC in serum in vancomycin intermediate Staphylococcus aureus infected ddY mouse at 100 mg/kg, ip BID by paper disk bioassay method. The class given is functional. The conditions noted are these: route intraperitoneal.
A short description of series [13]: Cmax in serum of methicillin-resistant Staphylococcus aureus infected ddY mouse at 100 mg/kg, ip administered 1 day post infection by paper disk bioassay method. The class given is ADME, organism-based. More on the design: dose 100 mg/kg, route intraperitoneal. In a few lines:
as §2

The subject of series [14] is Serum. Description: Protein binding in serum of methicillin-resistant Staphylococcus aureus infected ddY mouse at 100 mg/kg, ip. More on the design: dose 100 mg/kg, route intraperitoneal. The class given is ADME, organism-based. The conditions noted are these: in vivo.
A short description of series [15]: T>MIC in serum of methicillin-resistant Staphylococcus aureus infected ddY mouse at 10 mg/kg, ip BID by paper disk bioassay method. The class given is functional. The note with it: route intraperitoneal.
The subject of series [16] is Staphylococcus aureus. Description: Antibacterial activity against vancomycin intermediate Staphylococcus aureus Mu50 infected in ddY mouse assessed as decrease in lung inflammation at 100 mg/kg, ip after 3 days. The class given is functional, organism-based. More on the design: dose 100 mg/kg. The method in brief:
as §1

The nature of series [17]: T>MIC in lung in vancomycin intermediate Staphylococcus aureus infected ddY mouse at 100 mg/kg, ip BID by paper disk bioassay method. The class given is functional. The note with it: route intraperitoneal.
Series [18] deals with Serum. The experiment in a line: fAUC (0 to infinity) in serum of methicillin-resistant Staphylococcus aureus infected ddY mouse at 100 mg/kg, ip administered 1 day post infection by paper disk bioassay method. The class given is ADME, organism-based. More on the design: dose 100 mg/kg, route intraperitoneal. The conditions noted are these: in vivo, 24 h. The method in brief:
as §2

Series [19] is described as follows: T>MIC in lung of methicillin-resistant Staphylococcus aureus infected ddY mouse at 10 mg/kg, ip BID by paper disk bioassay method. The conditions noted are these: route intraperitoneal. The class given is functional.
In series [20] the test system is Serum. Description: fCmax in serum of methicillin-resistant Staphylococcus aureus infected ddY mouse at 100 mg/kg, ip administered 1 day post infection by paper disk bioassay method. More on the design: dose 100 mg/kg, route intraperitoneal. The conditions noted are these: in vivo, 24 h. The class given is ADME, organism-based. The method in brief: as §2
The subject of series [21] is Staphylococcus aureus. Description: Antibacterial activity against vancomycin intermediate Staphylococcus aureus Mu50 by broth microdilution method. The class given is functional. In a few lines: as §3
The nature of series [22]: T>MIC in serum in vancomycin intermediate Staphylococcus aureus infected ddY mouse at 100 mg/kg, ip BID by paper disk bioassay method. The class given is functional. The conditions noted are these: route intraperitoneal.
A short description of series [23]: Half life in serum of methicillin-resistant Staphylococcus aureus infected ddY mouse at 100 mg/kg, ip administered 1 day post infection by paper disk bioassay method. The class given is ADME, organism-based. More on the design: dose 100 mg/kg, route intraperitoneal. The method in brief:
as §2

A short description of series [24]: Half life in serum of methicillin-resistant Staphylococcus aureus infected ddY mouse at 100 mg/kg, ip administered 1 day post infection by fluorescence polarization immunoassay. The class given is ADME, organism-based. More on the design: dose 100 mg/kg, route intraperitoneal. In a few lines: (§4)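 Single 100 mg/kg i.p. dose given 1 day after i.v. MRSA NUMR101 agar-bead infection. Mice killed 5, 15, 30, 60, 90, 120 min after dosing, n = 3 per time point. Serum and saline lung homogenate stored at –80°C. Assayed by fluorescence polarization immunoassay (detection limit 2 µg/ml) against standard curves in pooled murine serum or lung homogenate. Parameters by moment analysis.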
On the technique in general: Polarisation of emitted light reports the rotation of a fluorescent probe.

A short description of series [25]: Half life in lung of methicillin-resistant Staphylococcus aureus infected ddY mouse at 100 mg/kg, ip administered 1 day post infection by fluorescence polarization immunoassay. More on the design: dose 100 mg/kg, route intraperitoneal. The class given is ADME, organism-based. In a few lines:
as §4

The subject of series [26] is Serum. Description: fAUC (0 to infinity) in serum of methicillin-resistant Staphylococcus aureus infected ddY mouse at 100 mg/kg, ip administered 1 day post infection by fluorescence polarization immunoassay. The class given is ADME, organism-based. More on the design: dose 100 mg/kg, route intraperitoneal. The conditions noted are these: in vivo, 24 h. The method in brief:
as §4

Series [27] can be described thus: Cmax in lung of methicillin-resistant Staphylococcus aureus infected ddY mouse at 100 mg/kg, ip administered 1 day post infection by fluorescence polarization immunoassay. The class given is ADME, organism-based. More on the design: dose 100 mg/kg, route intraperitoneal. In a few lines:
as §4

The subject of series [28] is Serum. The experiment in a line: fCmax in serum of methicillin-resistant Staphylococcus aureus infected ddY mouse at 100 mg/kg, ip administered 1 day post infection by fluorescence polarization immunoassay. The class given is ADME, organism-based. More on the design: dose 100 mg/kg, route intraperitoneal. The note with it: in vivo, 24 h. In a few lines: as §4
Series [29] in a line: AUC (0 to infinity) in lung of methicillin-resistant Staphylococcus aureus infected ddY mouse at 100 mg/kg, ip administered 1 day post infection by fluorescence polarization immunoassay. The class given is ADME, organism-based. More on the design: time infinity, dose 100 mg/kg, route intraperitoneal. In a few lines:
as §4

Series [30] is described as follows: Ratio of AUC (0 to 24 hrs) in lung in vancomycin intermediate Staphylococcus aureus infected ddY mouse at 100 mg/kg, ip BID to MIC for methicillin-resistant Staphylococcus aureus.
Series [31] in a line: Half life of free unbound fraction in serum of methicillin-resistant Staphylococcus aureus infected ddY mouse at 100 mg/kg, ip administered 1 day post infection by fluorescence polarization immunoassay. More on the design: dose 100 mg/kg, route intraperitoneal. The class given is ADME, organism-based. The method in brief: as §4
Series [32] is described as follows: AUC (0 to infinity) in serum of methicillin-resistant Staphylococcus aureus infected ddY mouse at 100 mg/kg, ip administered 1 day post infection by fluorescence polarization immunoassay. The class given is ADME, organism-based. More on the design: time infinity, dose 100 mg/kg, route intraperitoneal. In a few lines: as §4
Series [33] in a line: Cmax in serum of methicillin-resistant Staphylococcus aureus infected ddY mouse at 100 mg/kg, ip administered 1 day post infection by fluorescence polarization immunoassay. The class given is ADME, organism-based. More on the design: dose 100 mg/kg, route intraperitoneal. In a few lines: as §4

A word on the half-life: it is the time in which the quantity being followed falls by half. A lower half-life goes with rapid decline. What is called AUC(0-inf) is the area under the concentration-time curve extrapolated to infinity. Broadly, the MIC is the least concentration at which growth counts as inhibited. High values mean weaker potency, low ones greater potency. Broadly, the Cmax is the maximum level reached in the sampled fluid or tissue.

Values after ≈ are worked out from the molar mass of the structure shown. Active and inactive are the calls of the source. No cut-off for these calls is given here.

For the compound `C[C@H]1C=C(c2csc(SC3=C(C(=O)O)N4C(=O)[C@H]([C@@H](C)O)[C@H]4[C@H]3C)n2)CN1` [RAZUPENEM], the result with Staphylococcus aureus [1] and in the series on Staphylococcus aureus [16] was Active. In addition, the half-life in series [2] is 0.84 h; in [4], 0.61 h; in series [23] it was 0.84 h. Also, the “fT>MIC” value is reported as 2.9 in [3]; 23.6 in series [12]; 16.9 in [15]; 20.3 in series [17]; 0 in [19]; 28.2 in [22]. Further, the AUC(0-inf) stood at 127 µg·h/mL in series [5] and 28.4 µg·h/mL in [11]. For the same compound, the CFU/ml turned out to be 5.5 log CFU/ml in the series with Staphylococcus aureus [6] and 7.42 log CFU/ml with Staphylococcus aureus [9]. Moreover, the minimal inhibitory concentration (MIC) in the series with Staphylococcus aureus [7] and against Staphylococcus aureus [21] was 2 µg/mL (≈ 4.91 µM) throughout. Also, the results for the Cmax in [8] and in series [13] were 18000 ng/mL and 108000 ng/mL, respectively. Besides, the Activity was 70% in the series on Staphylococcus aureus [10] and 76% in the series with Serum [14]. Further, the fAUC in the series on Serum [18] worked out at 30.6 µg·h/mL. This compound registered a fCmax with Serum [20] of 25.81 µg/mL.
`CN[C@H](CC(C)C)C(=O)N[C@H]1C(=O)N[C@@H](CC(N)=O)C(=O)N[C@H]2C(=O)N[C@H]3C(=O)N[C@H](C(=O)N[C@H](C(=O)O)c4cc(O)cc(O)c4-c4cc3ccc4O)[C@H](O)c3ccc(c(Cl)c3)Oc3cc2cc(c3O[C@@H]2O[C@H](CO)[C@@H](O)[C@H](O)[C@H]2O[C@H]2C[C@](C)(N)[C@H](O)[C@H](C)O2)Oc2ccc(cc2Cl)[C@H]1O` [VANCOMYCIN]: the half-life in series [24] was 2.95 h; in series [25], 1.72 h; in series [31] it was 2.95 h. For the same compound, the CFU/ml was found to be 5.29 log CFU/ml with Staphylococcus aureus [6] and 8.72 log CFU/ml in the series with Staphylococcus aureus [9]. The Activity is given as 20% in the series with Staphylococcus aureus [10] and 25% with Serum [14]. This compound registered a fAUC with Serum [26] of 196 µg·h/mL. Moreover, the highest concentration (Cmax) amounted to 38500 ng/mL in [27] and 60800 ng/mL in [33]. Besides, the fCmax in the series on Serum [28] was determined as 45.6 µg/mL. The minimum inhibitory concentration (MIC) in the series with Staphylococcus aureus [21] was 8 µg/mL (≈ 5.52 µM). The AUC(0-inf) in series [29] came to 127 µg·h/mL; in series [32] it was 261 µg·h/mL. Also, in series [30], the AUC0-24/MIC at 10 mg/kg came to 31.8 µg/mL.
